pIC50: −log10 of the molar value. Activity calls are given as the source filed them. The rule behind the calls is not given here.
Key:
[1] = target: Voltage-dependent calcium channel alpha2delta subunit (Sus scrofa, UniProt O77773); assay: Displacement of [3H]gabapentin from calcium channel alpha2delta in pig cerebral cortex membrane after 30 mins; type: cell membranes
Rattus norvegicus [2] = assay: Antihyperalgesic effect in carrageenan-induced rat inflammatory pain model assessed as reversal of hyperalgesia at 1 to 30 mg/kg, po; type: functional, organism-based
Procedure, shortened: (§1)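 Rats received intraplantar carrageenan in the paw, and thermal hyperalgesia was allowed to form over 2 h, to a paw-withdrawal latency of 2.5 s. Test compound was then given orally. Reversal of hyperalgesia was read as the time to paw withdrawal.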

Rattus norvegicus [3] = assay: Antihyperalgesic effect in carrageenan-induced intrathecal dosed rat inflammatory pain model assessed as reversal of hyperalgesia; type: functional, organism-based
Rattus norvegicus [4] = assay: Analgesic activity in po dosed rat assessed as increase in number shocks received for 10 mins; type: functional; details: read-out: MED
Procedure, shortened: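 Vogel conflict model: rats were dosed orally at different doses, then placed in a cage with a drinking tube that delivered a shock at each drink. The mean number of shocks per rat was counted over 10 min. The minimum effective dose was taken from significance versus vehicle (P <0.05).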

Rattus norvegicus [5] = assay: Antihyperalgesic effect in carrageenan-induced rat inflammatory pain model assessed as reversal of hyperalgesia at 30 mg/kg, po; type: functional, organism-based; set-up: dose 30 mg/kg; procedure, shortened: as §1

Chain of Voltage-dependent calcium channel alpha2delta subunit (O77773 whole entry): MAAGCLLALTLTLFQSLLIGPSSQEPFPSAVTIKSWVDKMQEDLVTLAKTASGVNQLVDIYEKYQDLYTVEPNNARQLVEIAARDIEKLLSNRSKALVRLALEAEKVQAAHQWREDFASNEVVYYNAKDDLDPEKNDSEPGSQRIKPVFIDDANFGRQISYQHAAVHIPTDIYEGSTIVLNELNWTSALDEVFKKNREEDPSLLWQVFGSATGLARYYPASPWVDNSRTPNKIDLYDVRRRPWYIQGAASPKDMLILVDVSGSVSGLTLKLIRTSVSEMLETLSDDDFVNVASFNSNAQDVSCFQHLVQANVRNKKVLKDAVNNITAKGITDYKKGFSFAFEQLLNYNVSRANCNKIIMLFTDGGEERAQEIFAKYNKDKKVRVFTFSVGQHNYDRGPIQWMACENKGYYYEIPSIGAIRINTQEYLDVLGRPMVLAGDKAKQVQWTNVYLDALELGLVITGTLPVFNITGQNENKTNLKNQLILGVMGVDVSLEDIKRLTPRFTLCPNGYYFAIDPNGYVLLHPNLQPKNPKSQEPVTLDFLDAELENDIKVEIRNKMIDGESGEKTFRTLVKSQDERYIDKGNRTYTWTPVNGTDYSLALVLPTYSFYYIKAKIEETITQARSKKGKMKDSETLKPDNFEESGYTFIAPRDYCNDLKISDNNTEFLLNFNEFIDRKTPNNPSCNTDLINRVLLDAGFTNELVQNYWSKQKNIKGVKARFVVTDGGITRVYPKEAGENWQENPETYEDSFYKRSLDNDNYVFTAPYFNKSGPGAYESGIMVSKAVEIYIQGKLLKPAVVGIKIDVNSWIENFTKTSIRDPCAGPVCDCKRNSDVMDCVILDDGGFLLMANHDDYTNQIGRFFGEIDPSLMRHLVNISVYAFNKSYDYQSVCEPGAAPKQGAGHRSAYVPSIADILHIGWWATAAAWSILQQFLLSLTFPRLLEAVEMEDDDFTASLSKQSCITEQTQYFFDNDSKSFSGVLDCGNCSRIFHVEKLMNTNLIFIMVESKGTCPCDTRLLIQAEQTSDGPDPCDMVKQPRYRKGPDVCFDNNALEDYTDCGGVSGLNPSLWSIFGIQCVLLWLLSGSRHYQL

CC[C@H]1CCC(CN)(CC(=O)O)C1 (stereo not given in full)
pIC50 [1]: 6.15

CCC1CCC(CN)(CC(=O)O)C1 (mixture of isomers)
pIC50 [1]: 7.26

CC1(C)CCC(CN)(CC(=O)O)C1 (stereo not given)
pIC50 [1]: 5.50

NCC1(CC(=O)O)CCC(Cc2ccccc2)C1 (mixture of isomers)
pIC50 [1]: 5.03

CC[C@@H]1CCC(CN)(CC(=O)O)C1 (stereo not given in full)
pIC50 [1]: 7.28

CCCCC1CCC(CN)(CC(=O)O)C1 (mixture of isomers)
pIC50 [1]: 6.16

C[C@@H]1CC[C@](CN)(CC(=O)O)C1
Activity (Rattus norvegicus [2]): inactive | Activity (Rattus norvegicus [3]): Active | minimal effective dose (Rattus norvegicus [4]): 3 mg/kg | pIC50 [1]: 7.52

CC1CCC(CN)(CC(=O)O)C1 (mixture of isomers)
pIC50 [1]: 7.09

C[C@H]1CCC(CN)(CC(=O)O)C1 (single isomer, unassigned)
pIC50 [1]: 5.89

CCC[C@@H]1CCC(CN)(CC(=O)O)C1 (stereo not given in full)
pIC50 [1]: 7.54

CC(C)(C)C1CCC(CN)(CC(=O)O)C1 (mixture of isomers)
pIC50 [1]: < 5.00

CCCC1CCC(CN)(CC(=O)O)C1 (mixture of isomers)
pIC50 [1]: 7.16

NCC1(CC(=O)O)CCC(CCc2ccccc2)C1 (mixture of isomers)
pIC50 [1]: 5.21

C[C@@H]1CCC(CN)(CC(=O)O)C1 (stereo not given in full)
pIC50 [1]: 7.06

CCC[C@H]1CCC(CN)(CC(=O)O)C1 (single isomer, unassigned)
pIC50 [1]: 5.92

NCC1(CC(=O)O)CCC(c2ccccc2)C1 (mixture of isomers)
pIC50 [1]: 5.30

C[C@@H]1CC[C@@](CN)(CC(=O)O)C1
Activity (Rattus norvegicus [5]): Active | minimal effective dose (Rattus norvegicus [4]): 30 mg/kg | pIC50 [1]: 7.15

NCC1(CC(=O)O)CCCC1 [GABABUTIN]
pIC50 [1]: 6.38

CC(C)CC1CCC(CN)(CC(=O)O)C1 (mixture of isomers)
pIC50 [1]: 6.12

CC(C)C[C@H](CN)CC(=O)O [PREGABALIN]
minimal effective dose (Rattus norvegicus [4]): 10 mg/kg

Reference: ChEMBL document CHEMBL1153100, “Synthesis and in vivo evaluation of 3-substituted gababutins” (Bioorg Med Chem Lett, 2010)
